Experimental data published in paper PMC6387680 (Leukemia & lymphoma, 2011).
Where “and” joins values, the source holds several entries; their conditions need not be identical. Equal values may be shown once.

What was measured:
[1] = test system: absolute lymphocyte count (ALC); assay: Absolute lymphocyte count after UCN-01; format: in vivo, human
[2] = Plasma UCN-01 pharmacokinetics; format: in vivo, human
[3] = test system: patients with refractory solid tumors; conditions: 24 patients; cited from earlier work
[4] = test system: patients with relapsed lymphoma or CLL; assay: Toxicity of cycle 1 UCN-01 alone; format: in vivo, human
Neoplastic B cells = assay: In vivo apoptosis by annexin V-FITC flow cytometry of peripheral blood; set-up: species or system human; conditions: for Peak value of apoptosis (annexin V-positive cells): CLL patient; for apoptotic B cells positive for CD19 and annexin V: time point not stated
Method in brief: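 Peripheral blood was stained within 12 h of collection. Erythrocytes were lysed (150 mM NH4Cl, 10 mM KHCO3, 0.1 mM EDTA; 10 min, room temperature), spun 500 × g for 15 min and washed twice in PBS/0.1% NaN3. Cells were co-stained 30 min with annexin V-FITC plus tumour-marker antibodies (CD19, CD5 for CLL). Four-colour flow, ≥5000 lymphocytes per tube. Controls were thawed lymphocytes (positive) and fresh whole blood (negative).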

[5] = test system: patients with refractory neoplasms; conditions: cited from earlier work
lymphocyte count = conditions: associated with decreasing lymph node size; cited from earlier work
[6] = human, plasma, iv, 45 mg/m^2/day
[7] = median, n=15, cycle 1, 72 h IV infusion at 45 mg/m^2/day
[8] = cycle 1 UCN-01 alone, n (%) of 18 patients

In the case of CN[C@@H]1C[C@H]2O[C@@](C)([C@@H]1OC)n1c3ccccc3c3c4c(c5c6ccccc6n2c5c31)C(=O)N[C@@H]4O [UCN-01, 7-hydroxystaurosporine], the “day of peak lymphocytosis” value ([1]; cycle 1) is reported as at most 4 days, the “increase in the absolute lymphocyte count (ALC)” value ([1]; first three of four patients with CLL, first cycle of UCN-01 alone) is reported as 2.0–2.7 fold and the “patients with lymphocytosis following UCN-01” value ([1]; in vivo) is reported as 15 of 18. For the same compound, the “difference in UCN-01 CLtot between cycle 1 (without FAMP) and cycle 2 (with FAMP)” value ([2]; five evaluable patients, paired t-test p = 0.27) was “no intra-individual difference”, the Vd ([2]; human, plasma, intravenous, 45 mg/m^2/day) was 3 to 18 L and the AUC(0-inf) [2, 6] was 7260 µg·h/mL. For the same compound, the Cmax [2, 6] was 16700 ng/mL, the VλZ [2, 7] was 7.4 L and the “t1/2 (terminal)” value [2, 7] was 15.02 days. For the same compound, the objective responses [3] was “no objective responses”, the toxicities noted [3] was “grade 1–2 nausea, vomiting, hyperglycemia, and hypotension” and the “grade 4 hyperuricemia, patients” value ([4]; among the three patients with tumor lysis syndrome) was “three”. For the same compound, the “Single episodes of grade 2 toxicities” value ([4]; cycle 1 UCN-01 alone) was “an elevated bicarbonate level, circulation cardiac-other, constipation, an elevated CPK, depression, dyspepsia, pruritus, and taste disturbance”, the “grade 3 toxicities that occurred one time during cycle 1” value ([4]; cycle 1 UCN-01 alone) was “isolated elevated SGPT and one episode of febrile neutropenia” and the “Amylase, grade 2 or 3 toxicity” value [4, 8] was 2(11%). The “Creatinine, grade 2 or 3 toxicity” value [4, 8] was 4(22%), the “Headache, grade 2 or 3 toxicity” value [4, 8] was 8(44%) and the “Hemoglobin, grade 2 or 3 toxicity” value [4, 8] was 6(33%). For the same compound, the “Hyperglycemia, grade 2 or 3 toxicity” value [4, 8] was 12(67%), the “Hypermagnesemia, grade 2 or 3 toxicity” value [4, 8] was 3(16%) and the “Hypoalbuminemia, grade 2 or 3 toxicity” value [4, 8] was 2(11%). The “Hypocalcemia, grade 2 or 3 toxicity” value [4, 8] was 6(33%), the “Hyponatremia, grade 2 or 3 toxicity” value [4, 8] was 2(11%) and the “Hypoxia, grade 2 or 3 toxicity” value [4, 8] was 6(33%). For the same compound, the “Inf w/o neut (infection without neutropenia), grade 2 or 3 toxicity” value [4, 8] was 2(11%), the “Leukopenia, grade 2 or 3 toxicity” value [4, 8] was 3(16%) and the “Lymphopenia, grade 2 or 3 toxicity” value [4, 8] was 5(27%). For the same compound, the “Myalgia, grade 2 or 3 toxicity” value [4, 8] was 2(11%), the “Nausea, grade 2 or 3 toxicity” value [4, 8] was 8(44%) and the “Neutropenia, grade 2 or 3 toxicity” value [4, 8] was 4(22%). The “Rash/desquamation, grade 2 or 3 toxicity” value [4, 8] was 2(11%), the “SGOT (AST), grade 2 or 3 toxicity” value [4, 8] was 3(16%) and the “Stomatitis, grade 2 or 3 toxicity” value [4, 8] was 3(16%). The “Sup/vnt arrh (supraventricular arrhythmia), grade 2 or 3 toxicity” value [4, 8] was 2(11%), the “Trans prbcs (transfused packed red blood cells), grade 2 or 3 toxicity” value [4, 8] was 3(16%) and the “Tumor lysis, grade 2 or 3 toxicity” value [4, 8] was 3(16%). The “Vomiting, grade 2 or 3 toxicity” value [4, 8] was 4(22%), the “tumor lysis syndrome (grade 3, CTCAE v2), patients” value ([4]; in vivo) was “Three” and the “Hypocalcemia (grade 2), patients” value ([4]; six patients) was 33%. The creatinine peak ([4]; tumor lysis patients with renal dysfunction) was 2.1 mg/dL, the “serum blood urea nitrogen [BUN] peak” value ([4]; two tumor lysis patients with renal dysfunction) was 66 mg/dL and 40 mg/dL and the “Peak value of apoptosis (annexin V-positive cells)” value (Neoplastic B cells; day 4 of cycle 1) was 15%. For the same compound, the “Peak value of apoptosis (annexin V-positive cells)” value (Neoplastic B cells; day 28 of cycle 1) was 8%, the “apoptotic B cells positive for CD19 and annexin V” value (from here on “apoptotic B cells positive”) (Neoplastic B cells; patient 10, Figure 2 (B), low level) was 2.6% and the “apoptotic B cells positive” value (Neoplastic B cells; patient 17, Figure 2 (C), low level) was 3.8%. For the same compound, the “apoptotic B cells positive” value (Neoplastic B cells; patient 17, Figure 2 (E), high level) was 38.9%, the “MTD / recommended phase II dose” value ([5]; 3-day infusion) was 42.5 mg/m^2/day and the “grade 4 hyperglycemia, patients” value ([5]; 42.5 dose level, complicated by steroids) was 1/9. For the same compound, the significant hematopoietic toxicity [5] was “None of the patients had significant hematopoietic toxicity” and the “dose level at which DLT (> grade 3) occurred” value ([5]; nausea/vomiting, hyperglycemia, transient hypoxia) was 53 mg/m^2/ day.

In the case of CC[C@H](Nc1ncnc2[nH]cnc12)c1nc2cccc(F)c2c(=O)n1-c1ccccc1 [CAL-101], the “patients with an increase in lymphocyte count” value (lymphocyte count) is listed as 60%.
